Series [1] in a line: Cmax in Sprague-Dawley rat plasma at 100 mg/kg, po. Type of series: ADME, organism-based. Further details: dose 100 mg/kg, route oral. An outline of the steps:
(§1)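 Dose-proportionality PK in Sprague–Dawley rats (n = 3) given single oral doses of 3, 10, 30 or 100 mg/kg. Liver and plasma were sampled at 0.5, 1, 2, 4 and 8 h and assayed for drug concentration to derive Cmax, AUC(0–∞) and T1/2.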

A short description of series [2]: Half life in Sprague-Dawley rat plasma at 3 mg/kg, po. The series is classed as ADME, organism-based. Further details: dose 3 mg/kg, route oral. Summed up: as §1
A short description of series [3]: AUC (0 to infinity) in Sprague-Dawley rat plasma at 3 mg/kg, po. Type of series: ADME, organism-based. Details: time infinity, dose 3 mg/kg, route oral. Summed up:
as §1

A short description of series [4]: Half life in Sprague-Dawley rat liver at 10 mg/kg, po. The series is classed as ADME, organism-based. Further details: dose 10 mg/kg, route oral. An outline of the steps: as §1
A short description of series [5]: Cmax in Sprague-Dawley rat at 3 mg/kg, po. Type of series: ADME, organism-based. Details: dose 3 mg/kg, route oral. Particulars: in vivo.
The nature of series [6]: AUC (0 to infinity) in Sprague-Dawley rat plasma at 30 mg/kg, po. Type of series: ADME, organism-based. Details: time infinity, dose 30 mg/kg, route oral. An outline of the steps: as §1
For series [7], the system named is Mus musculus. Nature of the series: Decrease in insulin level in 28-day diet-induced obesity C57BL/6 mouse model at 3 mg/kg, po daily for 4 weeks. The series is classed as functional, organism-based. Further details: dose 3 mg/kg. Summed up: (§2)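 C57BL/6 male mice were fed high-fat diet for 4 weeks beforehand to about 40 g and kept on it throughout. Groups of n = 10 were dosed po once daily for 4 weeks at 1 or 3 mg/kg, or vehicle (5% PEG400, 0.25% Tween 80, 94.25% H2O). Food was weighed and replaced with pre-weighed food 3 times weekly. Fed plasma glucose was taken at 2 weeks and insulin at 4 weeks.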

For series [8], the system named is Mus musculus. Nature of the series: Toxicity in 28-day diet-induced obesity C57BL/6 mouse model assessed as liver alanine aminotransferase level at 1 to 3 mg/kg, po daily for 4 weeks. The series is classed as organism-based. Details: dose 1-3 mg/kg, route oral. The settings on record: in vivo, 672 h. Summed up:
(§3)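 C57BL/6 male mice kept on high fat diet 4 weeks before study (body weight about 40 g) and throughout; n = 10, dosed orally once daily for 4 weeks at 1 or 3 mg/kg, vehicle 5% PEG400, 0.25% Tween 80, 94.25% H2O; liver weight and ALT, AST, alkaline phosphatase assessed after 4 weeks.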

Series [9] has as its system Mus musculus. Nature of the series: Decrease in plasma triglyceride level in […] C57BL/6 mouse at 10 mg/kg, po daily for 3 days measured after 6 hrs. Details: scale not given: the % may be the effect or the level left. Type of series: functional.
Series [10] can be described thus: Half life in Sprague-Dawley rat at 3 mg/kg, po. The settings on record: in vivo. Further details: dose 3 mg/kg, route oral. Type of series: ADME, organism-based.
Series [11] deals with Mus musculus. Nature of the series: Toxicity in 28-day diet-induced obesity C57BL/6 mouse model assessed as increase in liver weight at 1 to 3 mg/kg, po daily for 4 weeks. Type of series: organism-based. Further details: dose 1-3 mg/kg, route oral. The settings on record: in vivo, 672 h. An outline of the steps: as §3
Series [12] can be described thus: Half life in Sprague-Dawley rat plasma at 10 mg/kg, po. Details: dose 10 mg/kg, route oral. Type of series: ADME, organism-based. An outline of the steps:
as §1

Series [13] deals with Mus musculus. Nature of the series: Decrease in total food intake in 28-day diet-induced obesity C57BL/6 mouse model at 1 mg/kg, po daily for 4 weeks measured on day 21. The series is classed as functional. Details: scale not given: the % may be the effect or the level left. Summed up:
as §2

A short description of series [14]: Volume of distribution in Sprague-Dawley rat at 1 mg/kg, iv. Type of series: ADME, organism-based. Details: dose 1 mg/kg, route intravenous. Particulars: in vivo. An outline of the steps:
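Rats given IV bolus at 1 mg/kg; clearance, half-life and volume of distribution derived from plasma drug concentrations.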

Series [15] deals with Mus musculus. Nature of the series: Decrease in body weight in […] at 10 mg/kg, po daily for 3 days. Type of series: functional, C57BL/6. Details: scale not given: the % may be the effect or the level left.

These results are taken from ChEMBL document CHEMBL1153899, “Discovery of benzothiazole derivatives as efficacious and enterocyte-specific MTP inhibitors” (Bioorg Med Chem Lett, 2009).

Active and inactive are the calls of the source.

What is called Cmax is the peak of the concentration-time curve. In general, half-life refers to the time needed for the level to fall by half in the phase considered. The AUC(0-inf) is total exposure, with the tail of the curve extrapolated. One may read the Vd as the apparent volume that relates the amount in the body to the concentration in plasma or blood. With `CC(C)c1ccc(-c2ccccc2C(=O)Nc2ccc3nc(C(=O)N[C@H](C(=O)N(C)Cc4ccc(F)cc4)c4ccccc4)sc3c2)cc1`, the figures for the Cmax in [1] and in series [5] were 69.5 ng/mL and 22.2 ng/mL, respectively. Besides, the half-life in series [2] is 2.42 h; in [4] it was 19.4 h; in [10], 2.13 h; in series [12] it was 7.91 h. For the same molecule, the total exposure AUC(0-inf) was determined as 109 ng·h/mL in [3] and 510 ng·h/mL in series [6]. In addition, the result in [7] was Active. The Activity entry was “Non-toxic” in series [8]; 45% in series [9]; “Non-toxic” in [11]; 9% in [13]; 4% in [15]. The Vd in series [14] came to 2.99 L/kg.
